Experimental data published in ChEMBL document CHEMBL1152833, “Synthesis of some novel N4-(naphtha[1,2-d]thiazol-2-yl)semicarbazides as potential anticonvulsants” (Eur J Med Chem, 2009).
Activity calls are given as the source filed them.

Legend:
[1] = system: Mus musculus; assay: Neurotoxicity in Swiss albino mouse at 300 mg/kg, ip after 4 hrs by rotarod test; assay type: toxicity, organism-based; design: dose 300 mg/kg, route intraperitoneal; conditions: in vivo
In short: (§1)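 Rotarod test in male Swiss albino mice (18–25 g) after i.p. dosing at 30, 100 and 300 mg/kg, read at 0.5 and 4 h. Mice falling within 30 s in a pre-check were excluded. Neurotoxicity was scored as the minimum dose at which half or more of the mice fell off the rod.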

[2] = system: Mus musculus; assay: Anticonvulsant activity in ip dosed Swiss albino mouse assessed as minimum drug concentration required for inhibition of maximal electroshock-induced seizure in half or more of mouse after 4 hrs by MES test; assay type: functional
In short: (§2)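 Male Swiss albino mice (18–25 g) received compound i.p. at 30, 100 and 300 mg/kg. MES seizures were induced after 0.5 and 4 h, with a drop of 0.9% saline placed in the eye before the electrodes went on. Protection meant abolition of the hind-limb tonic extensor component. The tabulated value is the minimum dose protecting half or more of the mice.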

[3] = system: Mus musculus; assay: Anticonvulsant activity against maximal electroshock-induced seizures in Swiss albino mouse at 300 mg/kg, ip after 0.5 hrs by MES test; assay type: functional, organism-based; design: dose 300 mg/kg; in short: as §2
[4] = system: Mus musculus; assay: Anticonvulsant activity in ip dosed Swiss albino mouse assessed as minimum drug concentration required for inhibition of pentylenetetrazole-induced seizures in half or more of mouse after 4 hrs by scPTZ test; assay type: functional
In short: (§3)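 Male Swiss albino mice (18–25 g) were dosed i.p. at 30, 100 and 300 mg/kg, examined at 0.5 and 4 h. PTZ 85 mg/kg (CD97) was given and the animals were […]. Protection meant absence of any threshold convulsion, i.e. clonic spasm lasting at least 5 s. The value is the minimum dose active in half or more of the mice.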

[5] = system: Mus musculus; assay: Anticonvulsant activity against pentylenetetrazole-induced seizures in Swiss albino mouse at 300 mg/kg, ip after 0.5 hrs by scPTZ test; assay type: functional, organism-based; design: dose 300 mg/kg; in short: as §3
[6] = system: Mus musculus; assay: Neurotoxicity in ip dosed Swiss albino mouse assessed as minimum drug concentration required for falling off the rotarod by half or more of mouse after 0.5 hrs by rotarod test; assay type: toxicity, organism-based; conditions: in vivo; in short: as §1
[7] = system: Mus musculus; assay: Antioxidant activity against PTZ-induced decrease in superoxide dismutase activity in Swiss albino mouse brain assessed as enzyme units per mg of protein causing 50% inhibition in NBT reduction rate at 100 mg/kg, ip administered 30 mins before PTZ challenge measured after 4 hrs; assay type: functional; conditions: route intraperitoneal
In short: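 Same mouse dosing: 100 mg/kg i.p. 30 min before PTZ 85 mg/kg, brains taken at 4 h. Total SOD was measured in the ethanol phase of an ethanol/chloroform (5:3) extract, as inhibition of NBT reduction by xanthine–xanthine oxidase. One unit gives 50% inhibition; activity is expressed per mg protein (Lowry). n=6, mean ± SEM.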

[8] = system: Mus musculus; assay: Anticonvulsant activity in ip dosed Swiss albino mouse assessed as minimum drug concentration required for inhibition of maximal electroshock-induced seizure in half or more of mouse after 0.5 hrs by MES test; assay type: functional; in short: as §2
[9] = system: Mus musculus; assay: Anticonvulsant activity in ip dosed Swiss albino mouse assessed as minimum drug concentration required for inhibition of pentylenetetrazole-induced seizures in half or more of mouse after 0.5 hrs by scPTZ test; assay type: functional; in short: as §3
[10] = system: Mus musculus; assay: Neurotoxicity in ip dosed Swiss albino mouse assessed as minimum drug concentration required for falling off the rotarod by half or more of mouse after 4 hrs by rotarod test; assay type: toxicity, organism-based; conditions: in vivo; in short: as §1
[11] = system: Rattus norvegicus; assay: Anticonvulsant activity against pentylenetetrazole-induced seizures in Wistar albino rat at 50 mg/kg, po up to 2 hrs by scPTZ test; assay type: functional, organism-based; design: dose 50 mg/kg
In short: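 Male Wistar rats (100–125 g) were given compound orally at 50 mg/kg. They were challenged with scPTZ at 70 mg/kg at 0.25, 0.5, 1.0 and 2.0 h, and seizures were watched for. Protection meant absence of clonic spasm lasting at least 5 s. The score is the number of rats protected out of four.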

[12] = system: Rattus norvegicus; assay: Neurotoxicity in Wistar albino rat at 50 mg/kg, po by rotarod test; assay type: toxicity, organism-based; design: dose 50 mg/kg, route oral; conditions: in vivo
[13] = system: Mus musculus; assay: Antioxidant activity against PTZ-induced lipid peroxidation in Swiss albino mouse brain assessed as malondialdehyde content per mg of protein at 100 mg/kg, ip preincubated for 30 mins before PTZ challenge measured after 4 hrs by TBARS assay; assay type: functional; conditions: route intraperitoneal
In short: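 Mice were dosed 100 mg/kg i.p. 30 min before PTZ 85 mg/kg, and brains were homogenized after 4 h. For TBARS, homogenate supernatant was heated with SDS, acetic acid and 0.8% thiobarbituric acid at 95 °C for 1 h. The product was extracted into n-butanol/pyridine and read at 532 nm. Results are pmol MDA/mg protein, n=6, mean ± SEM.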

[14] = system: Mus musculus; assay: Anticonvulsant activity against maximal electroshock-induced seizures in Swiss albino mouse at 300 mg/kg, ip after 4 hrs by MES test; assay type: functional, organism-based; design: dose 300 mg/kg; in short: as §2
[15] = system: Mus musculus; assay: Anticonvulsant activity against pentylenetetrazole-induced seizures in Swiss albino mouse at 300 mg/kg, ip after 4 hrs by scPTZ test; assay type: functional, organism-based; design: dose 300 mg/kg; in short: as §3
[16] = system: Mus musculus; assay: Neurotoxicity in Swiss albino mouse at 300 mg/kg, ip after 0.5 hrs by rotarod test; assay type: toxicity, organism-based; design: dose 300 mg/kg, route intraperitoneal; conditions: in vivo
In short: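 Male Swiss albino mice (18-25 g) received the compound i.p. at 30, 100 or 300 mg/kg and were tested on the rotarod 0.5 and 4 h later. Mice were pre-checked, and any that fell off within 30 s were excluded. Neurotoxicity was scored as falling off the rod. The value is the minimum dose affecting half or more of the mice.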

For `O=C(N/N=C/c1ccccc1Cl)Nc1nc2c(ccc3ccccc32)s1`, the Activity [1] was “Non-toxic”, the Activity [2] was 300 mg/kg and the Activity [3] was “inactive”. For the same compound, the Activity [4] was 300 mg/kg, the Activity [5] was “inactive” and the Activity [6] was 300 mg/kg.

`O=C(N/N=C/c1ccc(Br)cc1)Nc1nc2c(ccc3ccccc32)s1` was tested, and the Activity [7] was 60, the Activity [8] was 100 mg/kg and the Activity [2] was 100 mg/kg. For the same compound, the Activity [9] was 100 mg/kg, the Activity [4] was 100 mg/kg and the Activity [6] was 100 mg/kg. The Activity [10] was 300 mg/kg, the Activity [11] was “Active” and the Activity [12] was “Non-toxic”. It also gave an Activity [13] of 292 pmol.

With `C/C(=N\NC(=O)Nc1nc2c(ccc3ccccc32)s1)c1ccccc1` the Activity [1] was “Non-toxic”, the Activity [3] was “inactive” and the Activity [14] was “inactive”. The Activity [9] was 300 mg/kg, the Activity [4] was 300 mg/kg and the Activity [6] was 100 mg/kg.

In the case of `O=C(N/N=C/c1ccccc1O)Nc1nc2c(ccc3ccccc32)s1`, the Activity [8] is reported as 100 mg/kg, the Activity [14] is reported as “inactive” and the Activity [9] is reported as 300 mg/kg. It also gave an Activity [4] of 300 mg/kg, an Activity [6] of 100 mg/kg and an Activity [10] of 100 mg/kg.

Compound `C1CCc2nnnn2CC1` [PENTYLENETETRAZOL] has an Activity [7] of 42 and an Activity [13] of 418 pmol.

Compound `NC(=O)N1c2ccccc2C=Cc2ccccc21` [CARBAMAZEPINE] has an Activity [8] of 30 mg/kg, an Activity [2] of 100 mg/kg and an Activity [9] of 100 mg/kg. It also gave an Activity [4] of 300 mg/kg, an Activity [6] of 100 mg/kg and an Activity [10] of 300 mg/kg.

For `O=C1NC(=O)C(c2ccccc2)(c2ccccc2)N1` [PHENYTOIN], the Activity [8] was 30 mg/kg, the Activity [2] was 30 mg/kg and the Activity [5] was “inactive”. For the same compound, the Activity [15] was “inactive”, the Activity [6] was 100 mg/kg and the Activity [10] was 100 mg/kg.

With `O=C(N/N=C/c1ccccc1[N+](=O)[O-])Nc1nc2c(ccc3ccccc32)s1` the Activity [3] was “inactive”, the Activity [14] was “inactive” and the Activity [9] was 300 mg/kg. For the same compound, the Activity [4] was 300 mg/kg, the Activity [10] was 100 mg/kg and the Activity [16] was “Non-toxic”.

`O=C(N/N=C/c1ccccc1)Nc1nc2c(ccc3ccccc32)s1` was tested, and the Activity [8] was 300 mg/kg, the Activity [14] was “inactive” and the Activity [9] was 300 mg/kg. It also gave an Activity [4] of 300 mg/kg, an Activity [6] of 100 mg/kg and an Activity [10] of 300 mg/kg.

With `CCCC(CCC)C(=O)O` [VALPROIC ACID] the Activity [7] was 65, the Activity [1] was “Non-toxic” and the Activity [3] was “inactive”. For the same compound, the Activity [14] was “inactive”, the Activity [9] was 300 mg/kg and the Activity [15] was “inactive”. For the same compound, the Activity [16] was “Non-toxic” and the Activity [13] was 216 pmol.

For `COc1cc(/C=N/NC(=O)Nc2nc3c(ccc4ccccc43)s2)cc(OC)c1OC`, the Activity [8] was 300 mg/kg, the Activity [2] was 300 mg/kg and the Activity [4] was 300 mg/kg. The Activity [5] was “inactive”, the Activity [6] was 100 mg/kg and the Activity [10] was 100 mg/kg.

With `O=C(N/N=C1\C(=O)Nc2ccccc21)Nc1nc2c(ccc3ccccc32)s1` the Activity [2] was 300 mg/kg, the Activity [3] was “inactive” and the Activity [9] was 300 mg/kg. The Activity [15] was “inactive”, the Activity [6] was 100 mg/kg and the Activity [10] was 300 mg/kg.
